Active and inactive are the calls of the source. No cut-off for these calls is given here.
What was measured:
Rattus norvegicus [1] = test: Antiallergic activity in egg albumin-sensitized Sprague-Dawley rat assessed as inhibition of passive cutaneous anaphylaxis at 25 to 50 mg/kg, po administered 15 mins prior to egg albumin and Evans blue dye challenge; assay type: functional, organism-based
Method in brief: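 Rats were passively sensitized by intradermal mid-dorsal injection of antibody. The antibody came from rats sensitized to egg albumin with Bordetella pertussis adjuvant, and sensitivity developed over 24 h. Compound was given orally before iv egg albumin plus Evans blue. Blue weal size and intensity were compared with untreated rats to give percent inhibition.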

Rattus norvegicus [2] = test: Antiallergic activity in egg albumin-sensitized Sprague-Dawley rat assessed as inhibition of passive cutaneous anaphylaxis compound administered ip 5 mins prior to egg albumin and Evans blue dye challenge; assay type: functional; conditions: for minimal effective dose: read-out: MED; for ED50: read-out: ID50 (the source's name)
Method in brief: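 Antibody from egg albumin/B. pertussis-sensitized rats was injected intradermally in the mid-dorsal region, then 24 h allowed. Drug was given ip, then iv egg albumin plus Evans blue. Weal size and intensity were scored against untreated controls. Initial doses were 50 or 25 mg/kg, then 10, 5, 2.5 and 1.25 mg/kg, with n = 6 per group. MED was the lowest significant ip dose (p ≤ 0.05, Student's t). ID50 was reported with 95% confidence limits.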

Rattus norvegicus [3] = test: Antiallergic activity in egg albumin-sensitized Sprague-Dawley rat assessed as inhibition of passive cutaneous anaphylaxis compound administered prior to egg albumin and Evans blue dye challenge; conditions: read-out: MED

Row | SMILES | inhibition (Rattus norvegicus [1]) | minimal effective dose (Rattus norvegicus [2]) [mg/kg] | ED50 (Rattus norvegicus [2]) [mg/kg] | minimal effective dose (Rattus norvegicus [3]) [mg/kg]
1 | COC(=O)c1cc(=O)c2ccc(C(C)=O)cc2[nH]1 | inactive | – | – | –
2 | COC(=O)c1cc(=O)c2cc(Cl)cc(C(=O)c3ccccc3)c2[nH]1 | inactive | – | – | –
3 | COC(=O)c1cc(=O)c2cc(C(C)=O)ccc2[nH]1 | inactive | – | – | –
4 | COC(=O)c1cc(=O)c2cccc(C(=O)c3ccc(C)cc3)c2[nH]1 | inactive | – | – | –
5 | COC(=O)c1cc(=O)c2cccc(C(=O)c3ccccc3)c2[nH]1 | inactive | – | – | –
6 | O=C(c1ccccc1)c1ccc2c(=O)cc(C(=O)O)[nH]c2c1 | inactive | 25 | – | –
7 | O=C([O-])c1cc(=O)c2c(OCC(O)COc3cccc4oc(C(=O)[O-])cc(=O)c34)cccc2o1.[Na+].[Na+] [CROMOLYN SODIUM] | inactive | – | 2.6 | –
8 | COC(=O)c1cc(=O)c2cccc(Sc3ccccc3)c2[nH]1 | inactive | – | – | –
9 | O=C(O)c1cc(=O)c2ccc(S(=O)(=O)c3ccccc3)cc2[nH]1 | inactive | > 25 | – | –
10 | O=C(O)c1cc(=O)c2ccc3c(c2[nH]1)-c1ccccc1C3=O | inactive | > 25 | – | –
11 | COC(=O)c1cc(=O)c2cccc(S(=O)(=O)c3ccccc3)c2[nH]1 | inactive | – | – | –
12 | COC(=O)c1cc(=O)c2ccc(C(=O)c3ccccc3)cc2[nH]1 | inactive | – | – | –
13 | O=C(O)c1cc(=O)c2cccc(Sc3ccccc3)c2[nH]1 | inactive | 25 | – | –
14 | CC(=O)c1ccc2c(O)cc(C(=O)O)nc2c1 | inactive | 10 | – | –
15 | COC(=O)c1cc(=O)c2cc([S+]([O-])c3ccccc3)ccc2[nH]1 (stereo not given) | inactive | – | – | –
16 | CC(=O)c1ccc2[nH]c(C(=O)O)cc(=O)c2c1 | inactive | 25 | – | –
17 | COC(=O)c1cc(=O)c2cc(Sc3ccccc3)ccc2[nH]1 | inactive | – | – | –
18 | O=C(O)c1cc(=O)c2cccc(C(=O)c3ccccc3)c2[nH]1 | inactive | 25 | – | –

Row | SMILES | inhibition (Rattus norvegicus [1]) | minimal effective dose (Rattus norvegicus [2]) [mg/kg] | ED50 (Rattus norvegicus [2]) [mg/kg] | minimal effective dose (Rattus norvegicus [3]) [mg/kg]
19 | COC(=O)c1cc(=O)c2cccc(C(C)=O)c2[nH]1 | – | – | – | 25
20 | COC(=O)c1cc(=O)c2ccc3c(c2[nH]1)-c1ccccc1C3=O | inactive | – | – | –
21 | O=C(O)c1cc(=O)c2cc(Cl)cc(C(=O)c3ccccc3)c2[nH]1 | inactive | 50 | – | –
22 | COC(=O)c1cc(=O)c2cc(C(=O)c3ccccc3)ccc2[nH]1 | inactive | – | – | –
23 | O=C(O)c1cc(=O)c2cccc(S(=O)(=O)c3ccccc3)c2[nH]1 | inactive | 10 | – | –
24 | O=C(O)c1cc(=O)c2cc([S+]([O-])c3ccccc3)ccc2[nH]1 (stereo not given) | inactive | 25 | – | –
25 | CC(=O)c1cccc2c(=O)cc(C(=O)O)[nH]c12 | inactive | 25 | – | –
26 | COC(=O)c1cc(=O)c2ccc3c(c2[nH]1)C(=O)c1ccccc1-3 | inactive | – | – | –
27 | COC(=O)c1cc(=O)c2ccc(Sc3ccccc3)cc2[nH]1 | inactive | – | – | –
28 | O=C(c1ccccc1)c1ccc2[nH]c(C(=O)[O-])cc(=O)c2c1.[Na+] | inactive | 10 | – | –
29 | O=C(O)c1cc(=O)c2cc(Sc3ccccc3)ccc2[nH]1 | inactive | > 50 | – | –
30 | O=C(O)c1cc(=O)c2ccc(Sc3ccccc3)cc2[nH]1 | inactive | > 25 | – | –
31 | Cc1ccc(C(=O)c2cccc3c(=O)cc(C(=O)O)[nH]c23)cc1 | inactive | 25 | – | –
32 | COC(=O)c1cc(=O)c2cc(S(=O)(=O)c3ccccc3)ccc2[nH]1 | inactive | – | – | –
33 | O=C(O)c1cc(=O)c2ccc3c(c2[nH]1)C(=O)c1ccccc1-3 | inactive | – | 2.8 | –
34 | COC(=O)c1cc(=O)c2ccc(S(=O)(=O)c3ccccc3)cc2[nH]1 | inactive | – | – | –
35 | O=C(O)c1cc(=O)c2cc(S(=O)(=O)c3ccccc3)ccc2[nH]1 | inactive | > 25 | – | –
36 | O=C(O)c1cc(=O)c2ccccc2[nH]1 [TRANSTORINE] | inactive | 50 | – | –

Source: ChEMBL document CHEMBL3244192, “Antiallergic activity of tetracyclic derivatives of quinoline-2-carboxylic acids. 1” (1978)
